Calls of active or inactive are those of the source.
Assays:
C2C12 [1] = assay: Induction of osteoblast differentiation in mouse C2C12 cells assessed as increase in ALP promoter activity at 10 uM measured 48 hrs by luciferase reporter gene analysis; type: functional, cell-based
Method in brief: (§1)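 C2C12 cells seeded and grown 24 h, then transiently transfected (Ca3PO4 or Lipofectamine Plus) with ALP-, OC-, BSP- or OSE-luciferase reporter plus pCMV β-gal to normalise transfection efficiency. Treated at 10 μM. Luciferase read from cell lysates 48 h post-transfection; three independent experiments.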

C2C12 [2] = assay: Induction of osteoblast differentiation in mouse C2C12 cells assessed as increase in osteoclacin promoter activity at 10 uM measured 48 hrs by luciferase reporter gene analysis; type: functional, cell-based; method in brief: as §1
C2C12 [3] = assay: Induction of osteoblast differentiation in mouse C2C12 cells assessed as increase in of bone sialoprotein promoter activity at 10 uM measured 48 hrs by luciferase reporter gene analysis; type: functional, cell-based; method in brief: as §1
C2C12 [4] = assay: Induction of osteoblast differentiation in mouse C2C12 cells assessed as increase in OSE promoter activity at 10 uM measured 48 hrs by luciferase reporter gene analysis; type: functional, cell-based; method in brief: as §1
C2C12 [5] = assay: Induction of osteoblast differentiation in mouse C2C12 cells assessed as increase in ALP promoter activity measured 48 hrs by luciferase reporter gene analysis; type: functional, cell-based
Method in brief: (§2)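 ALP- or OC-luciferase reporter transfected into C2C12 cells with pCMV β-gal control (Ca3PO4 or Lipofectamine Plus), after 24 h growth post-seeding. Dose-response at 1, 5 and 10 μM. Lysate luciferase activity measured 48 h later; three independent experiments.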

C2C12 [6] = assay: Induction of osteoblast differentiation in mouse C2C12 cells assessed as increase in osteoclacin promoter activity measured 48 hrs by luciferase reporter gene analysis; type: functional, cell-based; method in brief: as §2
C2C12 [7] = assay: Induction of osteogenesis in mouse C2C12 cells assessed as increase in osteoblast differentiation-associated ALP level at 10 uM after 2 days in presence of 5 ng/mL BMP2
C2C12 [8] = assay: Increase in ALP mRNA expression in mouse C2C12 cells by RT-PCR analysis; type: functional, cell-based
Method in brief: (§3)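 C2C12 cells (DMEM, 20% FBS, 37 °C, 5% CO2) treated at 1, 5, 10 μM, with BMP2 as comparator. Total RNA extracted with TRIzol. cDNA made from 1 μg RNA using random primers. Semiquantitative RT-PCR for ALP and collagen type 1α with GAPDH reference, 28−30 cycles (94 °C 30 s, primer-specific annealing 30 s, 72 °C 30 s).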

C2C12 [9] = assay: Increase in collagen type 1 alpha mRNA expression in mouse C2C12 cells by RT-PCR analysis; type: functional, cell-based; method in brief: as §3

Measured: Activity

C=C1C[C@]23C[C@H]1CC[C@H]2[C@]1(C)CCC[C@](C)(COC(C)=O)[C@H]1C[C@H]3O
active: C2C12 [1] | C2C12 [2] | C2C12 [3] | C2C12 [4] | C2C12 [5] Dose-dependent effect | C2C12 [6] Dose-dependent effect | C2C12 [7]

C=C1C[C@@]23CC[C@@H]4[C@@](C)(COC(C)=O)CCC[C@@]4(C)[C@@H]2[C@H](O)C[C@@H]1C3
active: C2C12 [1] | C2C12 [2] | C2C12 [3] | C2C12 [4] | C2C12 [5] Dose-dependent effect | C2C12 [6] Dose-dependent effect | C2C12 [8] Dose-dependent effect | C2C12 [9] Dose-dependent effect | C2C12 [7]

C=C1C[C@@]23CC[C@@H]4[C@@](C)(COC(C)=O)CCC[C@@]4(C)[C@@H]2CC[C@@H]1[C@H]3O
active: C2C12 [1] | C2C12 [2] | C2C12 [3] | C2C12 [4] | C2C12 [5] Dose-dependent effect | C2C12 [6] Dose-dependent effect | C2C12 [8] Dose-dependent effect | C2C12 [9] Dose-dependent effect | C2C12 [7]

C=C1C[C@@]23CC[C@@H]4[C@@](C)(CO)CCC[C@@]4(C)[C@@H]2[C@@H](OC(C)=O)C[C@@H]1C3
active: C2C12 [1] | C2C12 [2] | C2C12 [3] | C2C12 [4] | C2C12 [5] Dose-dependent effect | C2C12 [6] Dose-dependent effect | C2C12 [8] Dose-dependent effect | C2C12 [9] Dose-dependent effect | C2C12 [7]
